Reference: ChEMBL document CHEMBL3784986, “Discovery and Characterization of Biased Allosteric Agonists of the Chemokine Receptor CXCR3” (J Med Chem, 2016)
Calls of active or inactive are those of the source. The rule behind the calls is not given here.

Legend:
[1] = Cytotoxicity against HEK293T cells expressing CXCR3 at 10 uM incubated overnight by ApoTox-Glo Triplex assay; assay type: cell-based; settings: human, hek-293t
Method in brief: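 10,000 HEK293T cells stably expressing CXCR3 incubated overnight with compound at 10 µM. ApoTox-Glo triplex. Viability read by fluorescence at 400Ex/505Em (GF-AFC) and cytotoxicity at 485Ex/520Em (bis-AAF-R110), each after a 30 min reagent step. Caspase-3/7 luminescence then read after a further 30 min.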

[2] = target: T1, C-X-C chemokine receptor type 3 (Homo sapiens) (UniProt P49682); experiment: Inhibition of CXCL11-mediated activation of human CXCR3 expressed in HEK cells; assay type: cell-based; settings: HEK293
T1 sequence (whole entry): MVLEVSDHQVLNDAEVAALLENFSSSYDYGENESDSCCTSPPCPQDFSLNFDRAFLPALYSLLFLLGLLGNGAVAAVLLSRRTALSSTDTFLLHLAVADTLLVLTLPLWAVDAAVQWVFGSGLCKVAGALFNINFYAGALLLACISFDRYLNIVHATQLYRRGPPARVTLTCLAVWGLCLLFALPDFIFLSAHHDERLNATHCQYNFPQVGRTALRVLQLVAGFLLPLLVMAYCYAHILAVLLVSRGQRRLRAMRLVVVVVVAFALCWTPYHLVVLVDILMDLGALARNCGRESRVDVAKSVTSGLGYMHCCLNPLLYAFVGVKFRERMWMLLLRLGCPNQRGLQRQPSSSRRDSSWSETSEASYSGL

[3] = target: T1, C-X-C chemokine receptor type 3 (Homo sapiens); experiment: Inhibition of CXCL10-mediated activation of human CXCR3 expressed in HEK cells; assay type: cell-based; settings: HEK293
[4] = target: T1, C-X-C chemokine receptor type 3 (Homo sapiens); experiment: Positive allosteric modulation of human CXCR3 expressed in HEK293T cell membranes after 30 mins by [35S]GTPgammaS incorporation assay; assay type: functional; settings: HEK-293T
Method in brief: (§1)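 Membranes from HEK293 cells stably expressing CXCR3 (30 µg/mL protein) in 20 mM HEPES, 10 mM MgCl2, 100 mM NaCl, 100 mg/L saponin, pH 7.4. Compound plus 1 µM GDP preincubated 30 min at 37 °C, then 0.10 nM [35S]GTPγS added for 30 min at 37 °C. Filtered on GF/B and counted. Efficacy expressed as % of CXCL11. Three experiments in triplicate, pEC50 by nonlinear regression.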

[5] = target: T1, C-X-C chemokine receptor type 3 (Homo sapiens); experiment: Positive allosteric modulation of human CXCR3 expressed in HEK293T cell membranes after 30 mins by [35S]GTPgammaS incorporation assay relative to CXCL11; assay type: functional; settings: HEK-293T; method in brief: as §1
[6] = target: T1, C-X-C chemokine receptor type 3 (Homo sapiens); experiment: Positive allosteric modulation of ProLink1-tagged wild type CXCR3 (unknown origin) expressed in HEK293T cells assessed as beta-arrestin-2 recruitment incubated for 4 hrs by chemiluminescence-based microplate reader method relative to CXCL11; assay type: cell-based; settings: HEK-293T
Method in brief: (§2)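 HEK293 cells stably expressing β-gal enzyme acceptor, transiently transfected with PK1- or PK2-tagged wild-type CXCR3, 2000 cells/well, grown overnight at 37 °C. Compounds or CXCL11 in PBS pH 7.4 with 0.20% BSA added for 4 h. Detection mix 60 min at room temperature, then chemiluminescence read. Efficacy expressed as % of CXCL11 effect. Two to three experiments in triplicate.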

[7] = target: T1, C-X-C chemokine receptor type 3 (Homo sapiens); experiment: Positive allosteric modulation of ProLink2-tagged wild type CXCR3 (unknown origin) expressed in HEK293T cells assessed as beta-arrestin-2 recruitment incubated for 4 hrs by chemiluminescence-based microplate reader method relative to CXCL11; assay type: cell-based; settings: HEK-293T; method in brief: as §2
[8] = target: T1, C-X-C chemokine receptor type 3 (Homo sapiens); experiment: Positive allosteric modulation of ProLink1-tagged wild type CXCR3 (unknown origin) expressed in HEK293T cells assessed as beta-arrestin-2 recruitment incubated for 4 hrs by chemiluminescence-based microplate reader method; assay type: cell-based; settings: HEK-293T; method in brief: as §2

CC(C)(C)OC(=O)N[C@H](CCCCNC(=O)[C@@H]1Cc2ccccc2CN1)C(=O)NCC(c1ccccc1)c1ccccc1
Activity [1]: Non-toxic
inhibition [2]: inactive
inhibition [3]: inactive

N[C@@H](CCCCNC(=O)[C@@H]1Cc2ccccc2CN1C(=O)CCC(=O)c1ccccc1)C(=O)NCC(c1ccccc1)c1ccccc1
pEC50 [4]: inactive
Efficacy [5]: inactive
inhibition [2]: inactive
inhibition [3]: inactive
Efficacy [6]: 17%
Efficacy [7]: 27%

CC(C)(C)OC(=O)NCCCC[C@@H](NC(=O)[C@@H]1Cc2ccccc2CN1C(=O)CCC(=O)c1ccccc1)C(=O)NCC(c1ccccc1)c1ccccc1
Efficacy [5]: 33%
Efficacy [6]: 36%
Efficacy [7]: 30%

N[C@@H](CCCCNC(=O)[C@@H]1Cc2ccccc2CN1C(=O)CCCC(=O)c1ccccc1)C(=O)NCC(c1ccccc1)c1ccccc1
pEC50 [4]: inactive
Efficacy [5]: inactive
inhibition [2]: inactive
inhibition [3]: inactive
Efficacy [6]: 20%
Efficacy [7]: 91%

CC(C)(C)OC(=O)N[C@@H](CCCCNC(=O)[C@@H]1Cc2ccccc2CN1C(=O)CCC(=O)c1ccc(F)cc1)C(=O)NCC(c1ccccc1)c1ccccc1
Efficacy [5]: 20%
Activity [1]: Non-toxic
inhibition [2]: inactive
inhibition [3]: inactive
pEC50 [8]: inactive
Efficacy [6]: inactive

CC(C)(C)OC(=O)N[C@@H](CCCCNC(=O)[C@@H]1Cc2ccccc2CN1C(=O)CCC(=O)c1cccs1)C(=O)NCC(c1ccccc1)c1ccccc1
pEC50 [4]: inactive
Efficacy [5]: inactive
inhibition [2]: inactive
inhibition [3]: inactive
pEC50 [8]: inactive
Efficacy [6]: inactive

COc1ccc(C(=O)CCC(=O)N2Cc3ccccc3C[C@H]2C(=O)NCCCC[C@H](NC(=O)OC(C)(C)C)C(=O)NCC(c2ccccc2)c2ccccc2)cc1OC
Efficacy [5]: 18%
Activity [1]: Non-toxic
inhibition [2]: inactive
inhibition [3]: inactive
pEC50 [8]: inactive
Efficacy [6]: inactive

NCCCC[C@@H](NC(=O)[C@@H]1Cc2ccccc2CN1C(=O)CCC(=O)c1ccccc1)C(=O)NCC(c1ccccc1)c1ccccc1
Efficacy [5]: 85%
Efficacy [6]: 108%
Efficacy [7]: 198%

CC(C)(C)OC(=O)N[C@@H](CCCCNC(=O)[C@@H]1Cc2ccccc2CN1)C(=O)NCC(c1ccccc1)c1ccccc1
Efficacy [5]: 34%
Activity [1]: Non-toxic
inhibition [2]: inactive
inhibition [3]: inactive
Efficacy [6]: 31%
Efficacy [7]: 79%

CC(C)(C)OC(=O)NCCCC[C@H](NC(=O)OCc1ccccc1)C(=O)NCC(c1ccccc1)c1ccccc1
Activity [1]: Non-toxic

CC(C)(C)OC(=O)N[C@@H](CCCCNC(=O)[C@@H]1Cc2ccccc2CN1C(=O)CCCc1ccccc1)C(=O)NCC(c1ccccc1)c1ccccc1
Efficacy [5]: 29%
Activity [1]: Non-toxic
inhibition [2]: inactive
inhibition [3]: inactive
pEC50 [8]: inactive
Efficacy [6]: inactive

CC(C)(C)OC(=O)N[C@@H](CCCCNC(=O)[C@@H]1Cc2ccccc2CN1C(=O)CCC(=O)c1ccco1)C(=O)NCC(c1ccccc1)c1ccccc1
pEC50 [4]: inactive
Efficacy [5]: inactive
inhibition [2]: inactive
inhibition [3]: inactive
pEC50 [8]: inactive
Efficacy [6]: inactive

NCCCC[C@H](NC(=O)[C@@H]1Cc2ccccc2CN1C(=O)CCC(=O)c1ccccc1)C(=O)NCC(c1ccccc1)c1ccccc1.O=C(O)C(F)(F)F
Activity [4]: Dose-dependent effect
Efficacy [5]: 109%
Activity [1]: Non-toxic
Efficacy [6]: 139%

CC(C)(C)OC(=O)N[C@@H](CCCCNC(=O)[C@@H]1Cc2ccccc2CN1C(=O)CCC(=O)c1ccc(S(C)(=O)=O)cc1)C(=O)NCC(c1ccccc1)c1ccccc1
Efficacy [5]: 25%
Activity [1]: Non-toxic
inhibition [2]: inactive
inhibition [3]: inactive
pEC50 [8]: inactive
Efficacy [6]: inactive

N[C@H](CCCCNC(=O)[C@@H]1Cc2ccccc2CN1C(=O)CCC(=O)c1ccccc1)C(=O)NCC(c1ccccc1)c1ccccc1
Efficacy [5]: 25%
inhibition [2]: inactive
inhibition [3]: inactive
Efficacy [6]: 28%
Efficacy [7]: 79%

CC(C)(C)OC(=O)N[C@H](CCCCNC(=O)[C@@H]1Cc2ccccc2CN1C(=O)CCC(=O)c1ccccc1)C(=O)NCC(c1ccccc1)c1ccccc1
pEC50 [4]: inactive
Efficacy [5]: inactive
Activity [1]: Non-toxic
inhibition [2]: inactive
inhibition [3]: inactive
Efficacy [6]: 16%
Efficacy [7]: 88%

CC(C)(C)OC(=O)N[C@@H](CCCCNC(=O)[C@@H]1Cc2ccccc2CN1C(=O)CCC(=O)N1CCOCC1)C(=O)NCC(c1ccccc1)c1ccccc1
pEC50 [4]: inactive
Efficacy [5]: inactive
inhibition [2]: inactive
inhibition [3]: inactive
pEC50 [8]: inactive
Efficacy [6]: inactive

CN1CCN(C(=O)CCC(=O)N2Cc3ccccc3C[C@H]2C(=O)NCCCC[C@H](NC(=O)OC(C)(C)C)C(=O)NCC(c2ccccc2)c2ccccc2)CC1
pEC50 [4]: inactive
Efficacy [5]: inactive
inhibition [2]: inactive
inhibition [3]: inactive
pEC50 [8]: inactive
Efficacy [6]: inactive

CC(C)(C)OC(=O)N[C@@H](CCCCNC(=O)[C@@H]1Cc2ccccc2CN1C(=O)CCCC(=O)c1ccccc1)C(=O)NCC(c1ccccc1)c1ccccc1
pEC50 [4]: inactive
Efficacy [5]: inactive
Activity [1]: Non-toxic
inhibition [2]: inactive
inhibition [3]: inactive
Efficacy [6]: 20%
Efficacy [7]: 56%

CC(=O)CCC(=O)N1Cc2ccccc2C[C@H]1C(=O)NCCCC[C@H](NC(=O)OC(C)(C)C)C(=O)NCC(c1ccccc1)c1ccccc1
pEC50 [4]: inactive
Efficacy [5]: inactive
Activity [1]: Non-toxic
inhibition [2]: inactive
inhibition [3]: inactive
Efficacy [6]: 34%
Efficacy [7]: 63%

N[C@@H](CCCCNC(=O)[C@@H]1Cc2ccccc2CN1)C(=O)NCC(c1ccccc1)c1ccccc1
Efficacy [5]: 40%
inhibition [2]: inactive
inhibition [3]: inactive
Efficacy [6]: 14%
Efficacy [7]: 85%

CC(C)(C)OC(=O)N[C@@H](CCCCNC(=O)[C@@H]1Cc2ccccc2CN1C(=O)CCC(=O)N1CCCCC1)C(=O)NCC(c1ccccc1)c1ccccc1
pEC50 [4]: inactive
Efficacy [5]: inactive
inhibition [2]: inactive
inhibition [3]: inactive
pEC50 [8]: inactive
Efficacy [6]: inactive

CC(C)(C)OC(=O)N[C@@H](CCCCNC(=O)[C@@H]1Cc2ccccc2CN1C(=O)CCc1ccccc1)C(=O)NCC(c1ccccc1)c1ccccc1
Efficacy [5]: 30%
Activity [1]: Non-toxic
inhibition [2]: inactive
inhibition [3]: inactive
Efficacy [6]: 19%
Efficacy [7]: 29%
